The subject of one assay is HCC 2998. Put plainly: Cytotoxicity against human HCC2998 cells assessed as growth inhibition after 72 hrs by MTT assay. The assay is classed as functional. To be noted: HCC 2998, 72 h. A general note: Tetrazolium assays rely on reduction of a dye to a coloured formazan, in cell work by metabolically active cells.
For a further assay, the system named is T47D. Put plainly: Cytotoxicity against human T47D cells assessed as growth inhibition after 72 hrs by MTT assay. The assay is classed as functional. Put shortly:
(§1)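 NCI 60-cell-line panel screen. Compounds were tested at 5 concentrations in 10-fold dilution (10^-4 to 10^-8 M) across the full panel. GI50 was taken as the molar concentration giving 50% inhibition of net cell growth.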

Another assay has as its system U-251. Put plainly: Cytotoxicity against human U251 cells assessed as growth inhibition after 72 hrs by MTT assay. The assay is classed as functional. To be noted: U-251, 72 h. Put shortly:
as §1

The test system of assay [1] is CCRF-CEM. Briefly: Cytotoxicity against human CEM cells assessed as growth inhibition after 72 hrs by MTT assay. The assay is classed as functional. Put shortly:
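Cells were grown in medium with 10% heat-inactivated FBS plus penicillin/streptomycin: RPMI-1640 for Jurkat and CEM, DMEM for A-431, HAM's F12 for LoVo. The doxorubicin-resistant LoVo subclone was kept with 0.1 µg/mL doxorubicin. Cells were seeded at 5x10^3 per well and pre-incubated 24 h at 37 °C.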

A further assay has as its system MCF7. Put plainly: Cytotoxicity against human MCF7 cells assessed as growth inhibition after 72 hrs by MTT assay. The conditions noted are these: MCF7, 72 h. The assay is classed as functional.
Another assay deals with IGROV-1. Put plainly: Cytotoxicity against human IGROV1 cells assessed as growth inhibition after 72 hrs by MTT assay. The assay is classed as functional. The conditions noted are these: IGROV-1, 72 h.
Assay [2] concerns LoVo. Put plainly: Anticlonogenic activity against human LoVo cells assessed as inhibition of colony formation of cells at 2.5 to 5 uM incubated for 24 hrs followed by compound washout measured after 1 to 2 weeks by crystal violet staining-based assay. The assay is classed as functional, cell-based.
Another assay relates to MOLT-4. Put plainly: Cytotoxicity against human MOLT4 cells assessed as growth inhibition after 72 hrs by MTT assay. To be noted: MOLT-4, 72 h. The assay is classed as functional.
The next assay has as its system RPMI-8226. Briefly: Cytotoxicity against human RPMI8226 cells assessed as growth inhibition after 72 hrs by MTT assay. The assay is classed as functional. To be noted: RPMI-8226, 72 h. Put shortly: as §1
For another assay, the system named is SK-OV-3. Briefly: Cytotoxicity against human SKOV3 cells assessed as growth inhibition after 72 hrs by MTT assay. The assay is classed as functional. To be noted: SK-OV-3, 72 h. The essentials:
as §1

Assay [3] has as its system CCRF-CEM. Put plainly: Cytotoxicity against human CCRF-CEM cells assessed as growth inhibition after 72 hrs by MTT assay. The assay is classed as functional.
Assay [4] deals with LoVo. Put plainly: Anticlonogenic activity against human LoVo cells assessed as inhibition of colony formation of cells at 0.625 to 10 uM incubated for 24 hrs followed by compound washout measured after 1 to 2 weeks by crystal violet staining-based assay. The assay is classed as functional, cell-based.

Activity calls are given as the source filed them. No cut-off for these calls is given here. Bounds are passed on as bounds.

Consider `COc1ccc2c(c1)nnc1c3cccnc3[nH]c21`, for which the GI50 in the assay on HCC 2998 is 8230 nM; in the assay with T47D it was 490 nM; in the assay with U-251, 930 nM; with CCRF-CEM [1], 650 nM; in the assay on MCF7, 230 nM; in the assay on IGROV-1, 310 nM. In addition, the GI50 in the assay with MOLT-4 was determined as 29 nM; with RPMI-8226 it was 730 nM; in the assay with SK-OV-3, 2690 nM. The inhibition entry in the assay on LoVo [2] was “Active”.

As to `O=Nc1c2cccnc2n2nnc3ccc(Cl)cc3c12`, the concentration for 50% growth inhibition (GI50) in the assay on CCRF-CEM [3] came out at 23 nM; with HCC 2998, 8400 nM; with T47D it was 260 nM; with U-251, 1270 nM; in the assay with MCF7 it was 570 nM; in the assay on IGROV-1, 1350 nM. Also, the concentration for 50% growth inhibition (GI50) was found to be 18 nM in the assay with MOLT-4, 170 nM with RPMI-8226 and 2980 nM in the assay on SK-OV-3.

For the molecule `COc1cc2nnc3c4cccnc4[nH]c3c2cc1OC`, the 50% growth inhibitory concentration (GI50) was 1950 nM with HCC 2998; 400 nM in the assay with T47D; 920 nM in the assay with U-251; 340 nM in the assay with MCF7; 1730 nM with IGROV-1; 18 nM with MOLT-4. For the same molecule, the 50% growth inhibitory concentration (GI50) came to 190 nM in the assay on RPMI-8226 and 2290 nM in the assay with SK-OV-3.

Take `COc1ccc2c(c1)nnn1c3ncccc3c(N=O)c21`: the GI50 was 7230 nM with HCC 2998; 160 nM in the assay on T47D; 720 nM in the assay with U-251; 220 nM with CCRF-CEM [1]; 130 nM in the assay on MCF7; 110 nM in the assay with IGROV-1. Besides, the GI50 turned out to be 9.4 nM in the assay on MOLT-4, 260 nM with RPMI-8226 and 1680 nM with SK-OV-3. Besides, the inhibition result in the assay with LoVo [4] is “Active”.

As to `COc1cc2nnn3c4ncccc4c(N=O)c3c2cc1OC`, the GI50 in the assay on CCRF-CEM [3] was < 10 nM; with HCC 2998, 1000 nM; in the assay with T47D it was 210 nM; in the assay with U-251 it was 600 nM; in the assay with CCRF-CEM [1], 240 nM; in the assay with MCF7 it was 260 nM. Also, the GI50 was 1940 nM in the assay with IGROV-1, < 10 nM in the assay on MOLT-4, 110 nM in the assay on RPMI-8226 and 4020 nM in the assay on SK-OV-3. In addition, the inhibition result in the assay with LoVo [2] was “Active”.

Usually GI50 stands for the concentration giving 50% growth inhibition.

The values are drawn from ChEMBL document CHEMBL3351507, “11H-Pyrido[3',2':4,5]pyrrolo[3,2-c]cinnoline and pyrido[3',2':4,5]pyrrolo[1,2-c][1,2,3]benzotriazine: two new ring systems with antitumor activity” (2014).
